Bioassay records deposited in PubChem by several laboratories.
In the library only some 3.7% were active in any assay of this set; here they are far more common.
INS promoter inh – inhibitors of insulin promoter-driven GFP, primary screen, imaging, TRM-6 cells (human fetal islet line), eGFP reporter, cell count; reporter expression induced with tamoxifen; inhibition, % at 2 µM; hit rate 0.9% among 130,000; AID 1273, 2008;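 active means inhibition above the mean plus 3 SD, with well images judged a real hit on visual review, cut at about 60% in these data, passing the limit was not always enough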
Yeast lifespan up – compounds extending yeast replicative lifespan, primary screen, S. cerevisiae, OD615 | S. cerevisiae growth with nicotinamide; deaD strain in restrictive glucose medium | hit rate 0.68% among 130,000 | inhibition of the nicotinamide effect, % at 10 µM;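 active means inhibition above a set limit, placed 3 SD over the median of all compounds, cut at about 26% in these data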
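Buffer or medium: CSMM-D glucose medium, restrictive; test system: modified budding yeast, DeaD strain; compound: single dose 10 µM compound, 0.25% DMSO; schedule: culture preincubation 4 h, compound exposure 48 h, both 30 °C; detection: optical density (absorbance) at 615 nm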
Yeast growth inh – growth inhibitors of yeast BB579 in restrictive medium, primary screen, yeast lifespan-shortening project, S. cerevisiae; OD615, 48 h; hit rate 0.51% among 140,000; inhibition, % at 10 µM; AID 804, 2007;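 active means inhibition above a set limit, 3 SD over the mean compound inhibition, cut at about 44% in these data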
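Assay system: S. cerevisiae DeaD strain BB579 yeast. Medium: CSMM-D restrictive synthetic medium containing dextrose (glucose). Times: 4 h cell preincubation, 48 h compound exposure, 30 °C humidified. Signal: OD615 turbidity measurement. Benchmarks: positive control amphotericin B 10 µg/mL.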
RAM network inh – inhibitors of the yeast RAM network, primary screen, dse1pr::URA3 reporter, 5-FOA selection; hit rate 1.8% among 190,000; AID 868, 2007; inhibition, % at 50 µM; S. cerevisiae dse1pr::URA3 reporter, 5-FOA growth OD615, 2 d; analog-sensitive cbk1-as2 kinase mutant strain;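 active means inhibition above a set limit, 3 SD over mean compound inhibition, cut at about 8.4% in these data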;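 further: inhibition rescues growth on 5-FOA so higher OD means more RAM inhibition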
HMGR II inh – inhibitors of E. faecalis class II HMGR, primary screen, biochemical, Enterococcus faecalis; hit rate 0.41% among 190,000; purified E. faecalis HMGR, NADPH absorbance 340 nm kinetic; HMG-CoA reductase (Enterococcus faecalis, mvaE); inhibition, % at 10 µM;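 active means inhibition above a set limit, the median over all tested compounds plus 3 SD, cut at about 9.5% in these data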;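 further: enzyme runs in reverse so mevalonate oxidation gives rising NADPH absorbance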
Large screens that a line does not name were inactive; ! = repeats disagree.

Cc1ccc(C(=O)NNC(=O)CCCN2C(=O)/C(=C/c3ccccc3Cl)SC2=S)cc1	RAM network inh 10
C/C(=N\NC(=O)c1nn(C)c(C)c1Br)c1ccc(NC(=O)c2ccccc2F)cc1	none
Cc1ccc(C)c(OCC(=O)N2CCOCC2)c1	INS promoter inh 89
Cc1ccc(S(=O)(=O)NC(=O)c2ccc(-c3ccc(-c4ccccc4)cc3)o2)c(C)c1	INS promoter inh 67
O=C(Nc1ccc2c(c1)OCCO2)C(=S)NCc1ccccc1	RAM network inh 8.7 (no result: Yeast lifespan up, Yeast growth inh)
O=C(Nc1ccc(Cl)cn1)c1ccc(COc2ccccc2Br)o1	RAM network inh 11 (no result: Yeast lifespan up, Yeast growth inh)
CC(=O)N1CC[n+]2c(-c3ccc(Cl)cc3Cl)csc21	none
Nc1cccnc1Sc1cc(Cl)cc(Cl)c1	INS promoter inh 90
Cc1ccc(C(=O)n2nnc3ccccc32)cc1	none (no result: Yeast lifespan up, Yeast growth inh, RAM network inh, HMGR II inh)
N#CC1=C(N)NC(SCC(=O)c2ccccc2)=C(C#N)C12CCCC2	RAM network inh 11
Cc1ccc(/C=N/N=C2/NC(=O)C(CC(=O)Nc3ccccc3)S2)o1 (stereo not given)	none (no result: INS promoter inh, Yeast lifespan up, Yeast growth inh)
COCCn1c(=N)c(C(=O)NCc2ccco2)cc2c(=O)n3cc(C)ccc3nc21	HMGR II inh 17 (no result: Yeast lifespan up, Yeast growth inh)
CC(C)CCN1CCN(CCCn2cccn2)CC1CCO (stereo not given)	none (no result: INS promoter inh, Yeast lifespan up, Yeast growth inh)
Cc1nc(SCC(=O)Nc2ccccc2)c2oc3ccccc3c2n1	none
CC1=C(C(=O)Nc2cccc(C)c2C)C(c2cccs2)NC(=S)N1 (stereo not given)	none
Cc1ccc(NC(=O)CSc2nn(-c3ccc(Cl)cc3)c(=S)s2)cc1S(=O)(=O)N(C)C	RAM network inh 11
CCOC(=O)C1(CC2CCCCO2)CCN(C(=O)Nc2ccc(C(=O)OC)cc2)CC1 (stereo not given)	none (no result: INS promoter inh, Yeast lifespan up, Yeast growth inh)
OC1(c2ccccc2F)CCN(Cc2nnnn2Cc2ccc(F)cc2)CC1	none (no result: INS promoter inh, Yeast lifespan up, Yeast growth inh)
CC(C)c1ccc(C2NC(=O)CCC2[N+](=O)[O-])cc1 (stereo not given)	HMGR II inh 10.1 (no result: INS promoter inh, Yeast lifespan up, Yeast growth inh)
Cc1cccc(NC(=O)Cn2c(=O)n(C)c3ccccc32)c1	HMGR II inh 12 (no result: Yeast lifespan up)
CC(=O)c1c(C)oc2ccc(N(C(C)=O)S(=O)(=O)c3cccc([N+](=O)[O-])c3)cc12	none (no result: INS promoter inh, Yeast lifespan up, Yeast growth inh)
CCc1nc2oc3cc(OC)ccc3c(=O)c2c(=O)n1Cc1ccco1	none
COc1ccc(CNC(=O)c2c(O)c3cccc4c3n(c2=O)CCC4)cc1OC	Yeast lifespan up 34
COc1ccccc1C1=NOC(COC(=O)c2ccc(Br)cc2)C1 (stereo not given)	RAM network inh 10.5
COc1ccccc1C(=O)NNC(=S)NC(=O)c1cc(OC)c(OC)c(OC)c1	none (no result: Yeast lifespan up, Yeast growth inh)
Cc1cc(NC(=O)CSc2ccc(-c3nc4cc(C)c(C)cc4[nH]3)cn2)no1	RAM network inh 10
CC1CC(C)CN(c2ccc([N+](=O)[O-])nc2)C1 (stereo not given)	none (no result: INS promoter inh, Yeast lifespan up, Yeast growth inh)
COCCCN(C(=S)Nc1cc(Cl)cc(Cl)c1)C(C)c1ccncc1 (stereo not given)	Yeast lifespan up 41
CCOC(=O)CN1C(=O)C2Cc3ccccc3CN2C1=S (stereo not given)	none
Cc1cccc(NC(=S)NC(=O)C(c2ccccc2)c2ccccc2)n1	INS promoter inh 72 (no result: Yeast lifespan up, Yeast growth inh, RAM network inh, HMGR II inh)
Cc1c(C(=O)NCCSCc2ccccc2)cccc1[N+](=O)[O-]	none (no result: INS promoter inh, Yeast lifespan up, Yeast growth inh)
FC(F)(F)c1ccc2c(c1)nc1n2CCCC1	INS promoter inh 73
Cc1c(NS(=O)(=O)c2ccc3c(c2)Cc2ccccc2-3)c(=O)n(-c2ccccc2)n1C	HMGR II inh 14 (no result: INS promoter inh, Yeast lifespan up, Yeast growth inh)
Cc1ccc(CNC(=O)C(C)OC(=O)c2ccco2)cc1 (stereo not given)	Yeast lifespan up 39
Cc1ccc(S(=O)(=O)N2CCC(=O)N(C(COCc3cccc(C(F)(F)F)c3)Cc3ccccc3)CC2)cc1 (stereo not given)	RAM network inh 9.8
CCCCCCn1nc(C(=O)Nc2nc3c(s2)CCCC3)c2ccccc2c1=O	RAM network inh 11 (no result: INS promoter inh)
Cc1ccccc1-c1nsc(SCC(=O)Nc2ccc3c(c2)OCO3)n1	RAM network inh 9.4
O=C(NC(Cc1c[nH]c2ccccc12)C(=O)O)c1ccco1 (stereo not given)	none
COc1ccc(S(=O)(=O)Nc2ccc3c(c2)OCO3)cc1C	INS promoter inh 86
C/C(=N\NC(=O)c1nn(C)c(C)c1Br)c1ccc(NC(=O)c2ccc(C)s2)cc1	RAM network inh 9.2 (no result: INS promoter inh, Yeast lifespan up, Yeast growth inh)
COc1ccc(OC)c(NC(=O)c2ccc(NS(=O)(=O)c3c(C)noc3C)cc2)c1	none (no result: INS promoter inh)
Cc1c(C(=O)NCCSCc2ccc(Cl)cc2Cl)cccc1[N+](=O)[O-]	RAM network inh 11
CCCCn1nc(C(=O)Nc2nc3c(s2)CCCC3)c2ccccc2c1=O	none (no result: INS promoter inh)
O=c1oc2ccccc2c(O)c1C=Nc1cccnc1	none (no result: INS promoter inh, Yeast lifespan up, Yeast growth inh)
